Reference: ChEMBL document CHEMBL3860024, “New cinnamic - N-benzylpiperidine and cinnamic - N,N-dibenzyl(N-methyl)amine hybrids as Alzheimer-directed multitarget drugs with antioxidant, cholinergic, neuroprotective and neurogenic properties” (Eur J Med Chem, 2016)
Activity calls are given as the source filed them. No cut-off for these calls is given here.

Experiments:
[1] = Antioxidant activity assessed as AAPH free radical scavenging activity by measuring trolox equivalent by oxygen radical absorbance capacity method; assay type: functional
In short: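 Oxygen radical absorbance capacity (ORAC) assay with trolox as the standard. Fluorescence was read on a plate reader with 485-P excitation and 520-P emission filters. Values are expressed as trolox equivalents, mean ± SEM (n = 5).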

[2] = target: T1, Amine oxidase [flavin-containing] B (Homo sapiens, UniProt P27338)
T1 sequence (P27338 whole entry): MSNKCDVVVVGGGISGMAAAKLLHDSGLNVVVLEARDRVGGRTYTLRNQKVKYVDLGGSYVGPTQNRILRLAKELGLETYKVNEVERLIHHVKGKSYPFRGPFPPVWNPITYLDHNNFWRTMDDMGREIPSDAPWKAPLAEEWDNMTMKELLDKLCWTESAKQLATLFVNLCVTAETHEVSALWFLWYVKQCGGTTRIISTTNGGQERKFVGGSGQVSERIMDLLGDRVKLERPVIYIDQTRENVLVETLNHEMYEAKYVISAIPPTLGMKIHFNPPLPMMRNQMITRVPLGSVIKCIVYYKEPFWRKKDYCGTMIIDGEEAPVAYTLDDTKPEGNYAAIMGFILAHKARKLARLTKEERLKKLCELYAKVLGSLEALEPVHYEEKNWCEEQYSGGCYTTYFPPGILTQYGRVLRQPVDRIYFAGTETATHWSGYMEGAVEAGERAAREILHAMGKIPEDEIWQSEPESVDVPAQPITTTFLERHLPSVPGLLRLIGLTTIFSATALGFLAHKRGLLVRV

[3] = target: T2, Cholinesterase (Homo sapiens, UniProt P06276); assay: Inhibition of human serum BuChE using butyrylthiocholine as substrate preincubated for 5 mins followed by substrate addition measured for 5 mins by Ellman's method
T2 sequence (P06276 whole entry): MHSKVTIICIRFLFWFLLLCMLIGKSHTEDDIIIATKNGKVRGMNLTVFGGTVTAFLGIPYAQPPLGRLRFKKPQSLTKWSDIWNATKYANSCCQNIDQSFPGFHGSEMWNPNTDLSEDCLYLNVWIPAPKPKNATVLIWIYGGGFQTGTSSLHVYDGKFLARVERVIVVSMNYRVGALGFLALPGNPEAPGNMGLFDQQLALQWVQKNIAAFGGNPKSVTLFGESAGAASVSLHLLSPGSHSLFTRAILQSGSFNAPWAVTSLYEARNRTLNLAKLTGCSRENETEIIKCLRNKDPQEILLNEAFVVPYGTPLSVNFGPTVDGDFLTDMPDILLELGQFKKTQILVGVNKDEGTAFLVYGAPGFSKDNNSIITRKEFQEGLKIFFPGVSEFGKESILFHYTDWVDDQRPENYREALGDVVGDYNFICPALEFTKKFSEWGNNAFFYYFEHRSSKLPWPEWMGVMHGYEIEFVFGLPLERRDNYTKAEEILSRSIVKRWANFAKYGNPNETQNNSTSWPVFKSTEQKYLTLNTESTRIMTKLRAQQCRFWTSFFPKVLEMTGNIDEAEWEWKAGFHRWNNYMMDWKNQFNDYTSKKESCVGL
In short: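 Spectrophotometric Ellman assay with butyrylcholinesterase from human serum, with donepezil as reference. IC50 is reported in µM as mean ± SEM, n = 5.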

[4] = target: T3, Acetylcholinesterase (Homo sapiens, UniProt P22303); assay: Inhibition of human recombinant AChE using acetylthiocholine iodide as substrate preincubated for 5 mins followed by substrate addition measured for 5 mins by Ellman's method
T3 sequence (P22303 whole entry): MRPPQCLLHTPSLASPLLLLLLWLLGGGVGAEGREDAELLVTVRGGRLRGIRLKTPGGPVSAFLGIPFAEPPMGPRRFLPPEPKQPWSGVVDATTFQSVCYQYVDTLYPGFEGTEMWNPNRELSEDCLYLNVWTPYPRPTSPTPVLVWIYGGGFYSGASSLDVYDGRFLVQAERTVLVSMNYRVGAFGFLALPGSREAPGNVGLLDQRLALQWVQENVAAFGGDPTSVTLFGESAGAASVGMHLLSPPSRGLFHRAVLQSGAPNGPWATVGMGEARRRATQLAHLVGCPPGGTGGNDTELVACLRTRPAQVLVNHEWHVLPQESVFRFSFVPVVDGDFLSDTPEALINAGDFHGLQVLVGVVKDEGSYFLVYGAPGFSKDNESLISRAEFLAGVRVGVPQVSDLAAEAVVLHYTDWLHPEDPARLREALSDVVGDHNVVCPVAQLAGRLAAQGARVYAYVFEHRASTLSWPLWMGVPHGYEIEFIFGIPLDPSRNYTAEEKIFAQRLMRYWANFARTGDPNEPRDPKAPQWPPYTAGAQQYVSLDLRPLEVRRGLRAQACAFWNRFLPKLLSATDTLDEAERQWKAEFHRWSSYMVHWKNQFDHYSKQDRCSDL

[5] = target: T4, Amine oxidase [flavin-containing] A (Homo sapiens, UniProt P21397); assay: Inhibition of human recombinant MAOA at 100 uM using p-tyramine as substrate incubated for 15 mins by fluorimetric method; conditions: 0.25 h
T4 sequence (P21397 whole entry): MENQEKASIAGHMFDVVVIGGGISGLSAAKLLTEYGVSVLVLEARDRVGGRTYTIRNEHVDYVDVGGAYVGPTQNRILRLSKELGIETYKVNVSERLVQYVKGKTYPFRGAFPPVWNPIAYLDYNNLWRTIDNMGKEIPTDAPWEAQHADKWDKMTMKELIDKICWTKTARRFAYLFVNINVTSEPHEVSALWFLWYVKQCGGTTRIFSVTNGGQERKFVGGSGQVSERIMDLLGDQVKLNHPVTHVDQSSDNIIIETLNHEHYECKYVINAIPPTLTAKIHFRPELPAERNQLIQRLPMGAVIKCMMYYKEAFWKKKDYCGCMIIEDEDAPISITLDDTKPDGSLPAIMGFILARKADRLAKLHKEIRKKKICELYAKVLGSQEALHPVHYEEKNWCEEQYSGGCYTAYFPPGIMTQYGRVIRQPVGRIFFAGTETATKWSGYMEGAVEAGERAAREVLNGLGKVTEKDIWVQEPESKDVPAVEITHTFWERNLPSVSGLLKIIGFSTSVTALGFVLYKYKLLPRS
In short: (§1)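 Recombinant hMAO-A or hMAO-B (baculovirus-infected BTI insect cells), amount set to oxidize 165 pmol p-tyramine/min, preincubated with compound 15 min at 37 °C. Reaction started with Amplex Red, 1 U/mL horseradish peroxidase and 1 mM p-tyramine. Resorufin fluorescence read at 37 °C (ex 545/em 590 nm), minus enzyme-free phosphate-buffer background.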

[6] = target: T4, Amine oxidase [flavin-containing] A; assay: Inhibition of human recombinant MAOA using p-tyramine as substrate incubated for 15 mins by fluorimetric method
[7] = test system: Neural stem cell; assay: (§2) Induction of differentiation of C57BL/6 mouse subgranular zone-derived neural stem cell into neuronal phenotype assessed as increase in level of beta-3 tubulin expressing cells in neurosphere at 10 uM preincubated for 7 days followed by cell attachment onto poly-L-lysine-coated coverslip in presence of serum and absence of exogenous growth factor for 3 days by DAPI staining-based florescence microscopy; assay type: functional
In short: (§3)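 Adult (3-month) male C57BL/6 mouse SGZ dentate gyrus neural stem cells grown as neurospheres for 7 days with compound (10 µM). Then adhered on 100 μg/mL poly-L-lysine coverslips for 3 more days with serum, without exogenous growth factors, compound present. Immunocytochemistry for β-III-tubulin (TuJ) and MAP-2 with Alexa-fluor secondaries and DAPI nuclei, imaged by fluorescence microscopy, inner and distal neurosphere areas.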

[8] = test system: Neural stem cell; assay: as §2, with “MAP2” for “beta-3 tubulin”; assay type: functional; in short: as §3
[9] = test system: SH-SY5Y; assay: Neuroprotective activity against rotenone/oligomycin A-induced mitochondrial oxidative stress in human SH-SY5Y cells assessed as increase in cell viability at 0.3 uM after 24 hrs by MTT assay relative to control; assay type: functional
In short: (§4)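 SH-SY5Y cells, passage <13, were seeded at 8x10^4/well for 2 days. Then co-incubated 24 h with compound (0.1, 0.3, 1, 3 µM) plus rotenone 30 µM/oligomycin A 10 µM in F-12/EMEM with 1% FBS; 0.1% DMSO vehicle and 10 nM melatonin control. MTT 0.5 mg/ml final, 2 h at 37 °C, formazan in DMSO read at 540 nm. Normalized to untreated control; triplicates of ≥3 cultures, mean ± SEM.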

[10] = Potentiation of rotenone/oligomycin A-induced mitochondrial oxidative stress in human SH-SY5Y cells at 0.1 to 3 uM after 24 hrs by MTT assay; assay type: ADME, cell-based; in short: as §4
[11] = target: T1, Amine oxidase [flavin-containing] B; assay: Inhibition of human recombinant MAOB at 100 uM using p-tyramine as substrate incubated for 15 mins by fluorimetric method; conditions: 0.25 h; in short: as §1
[12] = target: T2, Cholinesterase; assay: Inhibition of human serum BuChE at 10 uM using butyrylthiocholine as substrate preincubated for 5 mins followed by substrate addition measured for 5 mins by Ellman's method relative to control
In short: (§5)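 Spectrophotometric Ellman assay with recombinant human AChE or BuChE from human serum. Percent inhibition is given at a single concentration of 10 µM. Results are mean ± SEM, n = 5.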

[13] = target: Beta-secretase 1 (Homo sapiens) (UniProt P56817); assay: Inhibition of human BACE1 at 10 uM using Rh-EVNLDAEFK-Quencher as substrate after 60 mins by FRET assay relative to control
Beta-secretase 1 (Homo sapiens), sequence (P56817 whole entry): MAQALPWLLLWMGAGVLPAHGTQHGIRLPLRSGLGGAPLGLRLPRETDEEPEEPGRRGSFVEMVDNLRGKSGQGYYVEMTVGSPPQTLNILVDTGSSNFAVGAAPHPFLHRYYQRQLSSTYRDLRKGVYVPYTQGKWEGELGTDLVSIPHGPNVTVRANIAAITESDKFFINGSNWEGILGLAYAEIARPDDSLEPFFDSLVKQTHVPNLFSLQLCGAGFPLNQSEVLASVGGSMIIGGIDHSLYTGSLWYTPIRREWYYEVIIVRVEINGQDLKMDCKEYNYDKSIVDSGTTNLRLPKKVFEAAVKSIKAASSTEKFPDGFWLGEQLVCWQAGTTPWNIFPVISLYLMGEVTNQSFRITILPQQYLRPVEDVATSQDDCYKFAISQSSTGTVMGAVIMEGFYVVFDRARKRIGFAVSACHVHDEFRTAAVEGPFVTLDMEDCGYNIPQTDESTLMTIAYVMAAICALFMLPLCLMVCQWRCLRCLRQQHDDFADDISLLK
In short: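 FRET-based assay on human recombinant BACE-1, run per the manufacturer's protocol; compounds tested at 10 μM, read as percent inhibition.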

[14] = target: T3, Acetylcholinesterase; assay: Inhibition of human recombinant AChE at 10 uM using acetylthiocholine iodide as substrate preincubated for 5 mins followed by substrate addition measured for 5 mins by Ellman's method relative to control; in short: as §5

| Structure (SMILES) | Activity [1] [equiv] | IC50 [2] [µM] | IC50 [3] [nM] | IC50 [4] [nM] | inhibition at 100 µM [5] [%] | IC50 [6] [µM] | Activity [7] | Activity [8] | Activity [9] | Activity [10] | inhibition at 100 µM [11] [%] | inhibition [12] [%] | inhibition [13] [%] | inhibition [14] [%] |
| --- | --- | --- | --- | --- | --- | --- | --- | --- | --- | --- | --- | --- | --- | --- |
| O=C(/C=C/c1cccc(O)c1)NCCC1CCN(Cc2ccccc2)CC1 | 2.2 | > 100 | 1020 | 1120 | 45 to 55 | – | – | – | – | – | – | – | – | – |
| O=C(/C=C/c1ccc(O)cc1)NCCC1CCN(Cc2ccccc2)CC1 | 1.7 | > 100 | 930 | 1010 | – | 57.5 | – | – | – | – | – | – | – | – |
| COc1ccc(/C=C/C(=O)NCCC2CCN(Cc3ccccc3)CC2)c(OC)c1 | – | > 100 | 4390 | 630 | – | > 100 | – | – | – | – | – | – | – | – |
| O=C(/C=C/c1ccc(O)c(O)c1)NCCC1CCN(Cc2ccccc2)CC1 | 1 | 6 | 690 | 1750 | – | 3.5 | Active | Active | – | – | – | – | – | – |
| COc1cccc(/C=C/C(=O)NCCC2CCN(Cc3ccccc3)CC2)c1 | – | > 100 | 980 | 750 | 45 to 55 | – | – | – | – | – | – | – | – | – |
| COc1cc(/C=C/C(=O)NCCC2CCN(Cc3ccccc3)CC2)ccc1O | 1.8 | 13.1 | 76 | 390 | – | 11.4 | – | – | 30 - 35% | Non-Toxic | – | – | – | – |
| O=C(/C=C/c1ccc(O)cc1O)NCCC1CCN(Cc2ccccc2)CC1 | 1.3 | 8.3 | 260 | 990 | – | 5.5 | – | – | – | – | – | – | – | – |
| COc1ccc(/C=C/C(=O)Nc2ccc(CN(C)Cc3ccccc3)cc2)c(OC)c1 | 0.5 | > 100 | > 10000 | 8730 | – | > 100 | – | – | – | – | – | – | – | – |
| CN(Cc1ccccc1)Cc1ccc(NC(=O)/C=C/c2cccc(O)c2)cc1 | 3.2 | – | – | 3490 | 45 to 55 | – | – | – | 30 - 35% | Non-Toxic | 45 to 55 | 46 | – | – |
| COc1cc(/C=C/C(=O)Nc2cccc(CN(C)Cc3ccccc3)c2)ccc1O | 1.4 | 7.7 | 5890 | 5990 | – | 4.5 | – | – | 30 - 35% | Non-Toxic | – | – | 23 to 33 | – |
| COc1cc(/C=C/C(=O)Nc2ccc(CN(C)Cc3ccccc3)cc2)ccc1O | 1.5 | – | – | – | – | – | – | – | – | – | – | 45 | 23 to 33 | 33 |
| COc1ccc(/C=C/C(=O)NCCC2CCN(Cc3ccccc3)CC2)cc1 | – | – | 760 | 490 | 45 to 55 | – | – | – | – | – | 45 to 55 | – | – | – |
| COc1ccc(/C=C/C(=O)NCCC2CCN(Cc3ccccc3)CC2)cc1OC | 0.4 | – | 690 | 260 | – | > 100 | – | – | – | – | 45 to 55 | – | – | – |
| CN(Cc1ccccc1)Cc1ccc(NC(=O)/C=C/c2ccc(O)cc2)cc1 | 1.8 | 29 | – | – | – | 29.7 | – | – | – | – | – | 30 | – | 46 |
| COc1cccc(/C=C/C(=O)Nc2ccc(CN(C)Cc3ccccc3)cc2)c1 | 0.6 | > 100 | – | 4670 | – | > 100 | – | – | – | – | – | 35 | 23 to 33 | – |
| COc1ccc(/C=C/C(=O)Nc2ccc(CN(C)Cc3ccccc3)cc2)cc1 | – | > 100 | – | 5760 | – | > 100 | – | – | – | – | – | 25 | 23 to 33 | – |
| COc1ccc(/C=C/C(=O)Nc2ccc(CN(C)Cc3ccccc3)cc2)cc1OC | 0.4 | – | > 10000 | 3980 | – | – | – | – | – | – | – | – | – | – |
